According to ChEMBL document CHEMBL2150886, “Synthesis of [3β-acetoxy-urs-12-en-28-oyl]-1-monoglyceride and investigation on its anti tumor effects against BGC-823” (Bioorg Med Chem, 2011):
pIC50: −log10 of the molar value. The source made the active and inactive calls. No cut-off for these calls is given here.

Legend:
BGC-823 [1] = assay: Induction of apoptosis in human BGC823 cells assessed as late apoptotic cell population at 40 uM by annexinV/propidium iodide staining (reference value: 2.1%); type: functional
BGC-823 [2] = assay: Induction of apoptosis in human BGC823 cells assessed as early apoptotic cell population at 40 uM by annexinV/propidium iodide staining (reference value: 1.9%); type: functional
BGC-823 [3] = assay: Reduction in survivin protein expression in human BGC823 cells at 40 uM incubated for 48 hrs by Western blotting; type: functional
How it was run: (§1)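 BGC-823 cells were treated with 10, 20 or 40 µM for 48 h, detached with trypsin/EDTA, and more than 10⁶ cells were lysed. Protein was quantified by Bradford, and 150–200 µg per lane was run on 12.5% SDS-PAGE and transferred to PVDF. Antibodies: Survivin 1:1000, Bcl-2 1:200, β-actin 1:1000; HRP secondary 1 h; ECL detection. Expression was quantified relative to control.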

Mus musculus [4] = assay: Toxicity in human BGC823 cells xenografted nude mouse assessed as body weight changes at 6 mg/kg, iv treated 5 times on day 1, 4, 7, 10 and day 13 post tumor implant (reference value: 20.21 +/- 1.83 grams); type: organism-based, BGC-823; set-up: dose 6 mg/kg, route intravenous; details: in vivo
How it was run: (§2)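 Nude mice (male, 5 weeks, 18–22 g) carried subcutaneous BGC-823 xenografts from 1 × 10⁷ cells. Dosing started at about 200 mm³ tumour volume, with eight mice per group. Each dose was 0.2 mL given iv; the saline control received 0.9% saline. Body weight was recorded on days 1, 4, 7, 10, 13 and 16 of treatment and reported as mean ± SD, n = 8.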

BGC-823 [5] = assay: Reduction in survivin protein expression in human BGC823 cells incubated for 48 hrs by Western blotting; type: functional, cell-based; how it was run: as §1
Mus musculus [6] = assay: Toxicity in human BGC823 cells xenografted nude mouse assessed as body weight changes at 6 mg/kg, iv treated 4 times on day 1, 4, 7 and 10 post tumor implant (reference value: 20.54 +/- 1.45 grams); type: organism-based, BGC-823; set-up: dose 6 mg/kg, route intravenous; details: in vivo; how it was run: as §2
BGC-823 [7] = assay: Induction of apoptosis in human BGC823 cells assessed as induction of DNA fragmentation at 10 to 40 uM incubated for 48 hrs by alkaline comet assay; type: functional, cell-based
How it was run: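 Alkaline comet assay on about 10⁵ BGC-823 cells after 48 h at 37 °C with 10, 20 or 40 µM. Cells with diffuse fan-like tails and small heads were scored as apoptotic; large defined heads with minimal DNA diffusion were scored as normal.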

Mus musculus [8] = assay: Toxicity in human BGC823 cells xenografted nude mouse assessed as body weight changes at 6 mg/kg, iv treated 3 times on day 1, day 4 and day 7 post tumor implant (reference value: 20.79 +/- 1.29 grams); type: organism-based, BGC-823; set-up: dose 6 mg/kg, route intravenous; details: in vivo; how it was run: as §2
Mus musculus [9] = assay: Toxicity in human BGC823 cells xenografted nude mouse assessed as body weight changes at 6 mg/kg, iv treated […] on day 1, 4, 7, 10, 13 and day 16 post tumor implant (reference value: 20.12 +/- 1.52 grams); type: organism-based, BGC-823; set-up: dose 6 mg/kg, route intravenous; details: in vivo
[10] = Cytotoxicity against human GES-1 cells incubated for 48 hrs by MTT assay; type: cell-based; details: GES1, 48 h
How it was run: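 Cells were grown in RPMI-1640 with 10% heat-inactivated FCS at 37 °C under 5% CO₂, seeded at 5 × 10³ per well and left 24 h. Compounds in DMSO were diluted in medium to 0.5% final DMSO; controls received 0.5% DMSO. Exposure was 24–72 h, followed by MTT for 4 h, formazan dissolved in DMSO, and A570. Six wells per sample; IC₅₀ taken at 50% inhibition; ≥3 repeats.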

Mus musculus [11] = assay: Toxicity in human BGC823 cells xenografted nude mouse assessed as body weight changes at 30 mg/kg, iv treated 4 times on day 1, 4, 7 and 10 post tumor implant (reference value: 20.54 +/- 1.45 grams); type: organism-based, BGC-823; set-up: dose 30 mg/kg, route intravenous; details: in vivo; how it was run: as §2
BGC-823 [12] = assay: Induction of apoptosis in human BGC823 cells assessed as viable cell population at 30 uM by annexinV/propidium iodide staining (reference value: 95.5%); type: functional
BGC-823 [13] = assay: Cell cycle arrest in human BGC823 cells assessed as accumulation of cells at subG0/G1 phase at 20 uM incubated for 72 hrs by propidium iodide staining based flow cytometry (Rvb= 0.66%); type: functional
How it was run: (§3)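 BGC-823 cells were exposed to 20 µM for 24, 48 or 72 h, or to 10, 20 or 40 µM for 48 h. About 10⁶ cells were harvested and stained with propidium iodide using a cell cycle kit, then analysed by flow cytometry. Percentages were read for sub-G0/G1, G0/G1, S and G2/M. Each experiment was run at least three times; mean ± SD.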

BGC-823 [14] = assay: Induction of apoptosis in human BGC823 cells assessed as increase in caspase 3 activity at 10 to 20 uM incubated for 48 hrs; type: functional, cell-based
How it was run: (§4)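 BGC-823 cells were exposed to 0, 10 or 20 µM for 48 h, detached with trypsin/EDTA and washed in cold PBS. About 10⁶ cells were lysed, and the lysate was incubated 1 h with Ac-DEVD-pNA, with cleavage read at 405 nm. Activity was normalised to Bradford protein and expressed relative to the untreated control. Mean ± SD of three independent experiments.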

BGC-823 [15] = assay: Induction of apoptosis in human BGC823 cells assessed as viable cell population at 40 uM by annexinV/propidium iodide staining (reference value: 95.5%); type: functional
Mus musculus [16] = assay: Toxicity in human BGC823 cells xenografted nude mouse assessed as body weight changes at 30 mg/kg, iv treated 3 times on day 1, day 4 and day 7 post tumor implant (reference value: 20.79 +/- 1.29 grams); type: organism-based, BGC-823; set-up: dose 30 mg/kg, route intravenous; details: in vivo; how it was run: as §2
BGC-823 [17] = assay: Induction of apoptosis in human BGC823 cells assessed as viable cell population at 20 uM by annexinV/propidium iodide staining (reference value: 95.5%); type: functional
BGC-823 [18] = assay: Induction of apoptosis in human BGC823 cells assessed as increase in caspase 3 activity at 10 uM incubated for 48 hrs relative to untreated control; type: functional; how it was run: as §4
BGC-823 [19] = assay: Cell cycle arrest in human BGC823 cells assessed as accumulation of cells at subG0/G1 phase incubated for 24 to 72 hrs by propidium iodide staining based flow cytometry; type: functional; how it was run: as §3
Mus musculus [20] = assay: Toxicity in human BGC823 cells xenografted nude mouse assessed as body weight changes at 30 mg/kg, iv treated 5 times on day 1, 4, 7, 10, 13 and day 16 post tumor implant (reference value: 20.12 +/- 1.52 grams); type: organism-based, BGC-823; set-up: dose 30 mg/kg, route intravenous; details: in vivo; how it was run: as §2
BGC-823 [21] = assay: Induction of apoptosis in human BGC823 cells assessed as early apoptotic cell population at 20 uM by annexinV/propidium iodide staining (reference value: 1.9%); type: functional
BGC-823 [22] = assay: Induction of apoptosis in human BGC823 cells assessed as viable cell population at 10 uM by annexinV/propidium iodide staining (reference value: 95.5%); type: functional
BGC-823 [23] = assay: Induction of apoptosis in human BGC823 cells assessed as necrotic damaged cell population at 10 uM by annexinV/propidium iodide staining (reference value: 0.5%; type: functional
BGC-823 [24] = assay: Induction of apoptosis in human BGC823 cells assessed as late apoptotic cell population at 30 uM by annexinV/propidium iodide staining (reference value: 2.1%); type: functional

Compound: CC(=O)O[C@H]1CC[C@]2(C)[C@H]3CC=C4[C@@H]5[C@@H](C)[C@H](C)CC[C@]5(C(=O)OCC(O)CO)CC[C@@]4(C)[C@]3(C)CC[C@H]2C1(C)C (some centres undefined)
- Activity (BGC-823 [1]): 89.5%
- Activity (BGC-823 [2]): 7.4%
- Activity (BGC-823 [3]): 53.1%
- Activity (Mus musculus [4]): 20.07 g
- Activity (BGC-823 [5]): Dose-dependent effect
- Activity (Mus musculus [6]): 20.03 g
- Activity (BGC-823 [7]): Dose-dependent effect
- Activity (Mus musculus [8]): 20.13 g
- Activity (Mus musculus [9]): 20.09 g
- pIC50 [10]: 3.81
- Activity (Mus musculus [11]): 19.16 g
- Activity (BGC-823 [12]): 19.4%
- Activity (BGC-823 [13]): 13.63%
- Activity (BGC-823 [14]): Active
- Activity (BGC-823 [15]): 2%
- Activity (Mus musculus [16]): 19.29 g
- Activity (BGC-823 [17]): 72.2%
- fold change (FC) (BGC-823 [18]): 2.54
- Activity (BGC-823 [19]): Dose-dependent effect
- Activity (Mus musculus [20]): 19.57 g
- Activity (BGC-823 [21]): 19.4%
- Activity (BGC-823 [22]): 92.7%
- Activity (BGC-823 [23]): 0.2%
- Activity (BGC-823 [24]): 29%
